Residues, ends and D or L forms follow the SMILES beside them. *: point of attachment. Phenylacetyl(4-E-phenylazo) = O=C(Cc1ccc(/N=N/c2ccccc2)cc1)*; X5 = CCN(CC)c1ccc(/N=N/c2ccc(CC(=O)*)cc2)cc1; X3 = CN(C)c1ccc(/N=N/c2ccc(CCC(=O)*)cc2)cc1; X4 = CN(C)c1ccc(/N=N/c2ccc(CC(=O)*)cc2)cc1; X2 = CN(C)c1ccc(/N=N/c2ccc(C(=O)*)cc2)cc1; X1 = O=C(Cc1ccc(/N=N/c2ccc(O)cc2)cc1)*
Legend:
[1] = target: T1, NAD-dependent protein deacetylase sirtuin-2 (Homo sapiens, UniProt Q8IXJ6); experiment: Inhibition of recombinant human SIRT2 defatty-acylase activity using SFP3 as substrate measured at 5 mins interval for 60 mins in presence of NAD+ by fluorescence assay
T1 sequence (Q8IXJ6 whole entry): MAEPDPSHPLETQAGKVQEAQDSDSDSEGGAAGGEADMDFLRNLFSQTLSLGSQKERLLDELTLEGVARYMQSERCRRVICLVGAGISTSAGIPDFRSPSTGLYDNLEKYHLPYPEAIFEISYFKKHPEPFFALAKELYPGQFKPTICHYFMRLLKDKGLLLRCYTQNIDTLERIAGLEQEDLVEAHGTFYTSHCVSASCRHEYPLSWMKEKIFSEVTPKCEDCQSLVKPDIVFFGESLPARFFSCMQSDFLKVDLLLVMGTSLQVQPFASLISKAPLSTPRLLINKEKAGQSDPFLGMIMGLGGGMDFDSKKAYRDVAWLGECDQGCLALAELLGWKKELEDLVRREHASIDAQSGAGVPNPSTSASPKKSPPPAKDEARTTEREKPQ

[2] = target: T1, NAD-dependent protein deacetylase sirtuin-2; experiment: Inhibition of recombinant human SIRT2 demyristoylase activity using p53(Myr)-AMC as substrate measured after 3 hrs in presence of NAD+ and trypsin by fluorescence assay
[3] = target: T1, NAD-dependent protein deacetylase sirtuin-2; experiment: Inhibition of recombinant human SIRT2 deacylation activity using Fluor de Lys Sirt2 as substrate measured at 5 mins interval for 30 mins in presence of NAD+ by fluorescence assay
[4] = target: T2, NAD-dependent protein deacetylase sirtuin-1 (Homo sapiens, UniProt Q96EB6); experiment: Inhibition of recombinant human C-terminal His6-tagged SIRT1 (Met1 to Ser747 residues) defatty-acylase activity expressed in Escherichia coli using SFP3 as substrate measured at 5 mins interval for 60 mins in presence of NAD+ by fluorescence assay
T2 sequence (Q96EB6 whole entry): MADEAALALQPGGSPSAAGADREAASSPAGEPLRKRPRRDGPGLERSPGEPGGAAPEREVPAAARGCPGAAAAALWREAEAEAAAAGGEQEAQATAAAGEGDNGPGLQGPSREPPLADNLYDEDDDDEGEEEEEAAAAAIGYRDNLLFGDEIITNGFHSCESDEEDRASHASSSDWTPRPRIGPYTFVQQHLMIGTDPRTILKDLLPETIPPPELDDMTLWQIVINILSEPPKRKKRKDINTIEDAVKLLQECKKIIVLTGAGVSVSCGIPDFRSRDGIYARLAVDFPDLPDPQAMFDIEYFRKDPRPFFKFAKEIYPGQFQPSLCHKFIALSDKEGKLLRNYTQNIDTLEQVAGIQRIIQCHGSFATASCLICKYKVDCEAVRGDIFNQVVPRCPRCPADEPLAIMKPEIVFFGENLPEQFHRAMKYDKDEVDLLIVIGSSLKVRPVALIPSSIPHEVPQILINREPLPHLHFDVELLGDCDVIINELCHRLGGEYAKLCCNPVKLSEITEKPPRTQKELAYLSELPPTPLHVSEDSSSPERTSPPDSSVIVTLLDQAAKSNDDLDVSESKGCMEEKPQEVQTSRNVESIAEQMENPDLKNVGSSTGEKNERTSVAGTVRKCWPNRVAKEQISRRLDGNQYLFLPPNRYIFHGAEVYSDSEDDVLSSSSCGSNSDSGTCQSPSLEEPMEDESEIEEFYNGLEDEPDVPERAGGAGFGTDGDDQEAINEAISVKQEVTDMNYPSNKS

[5] = target: T3, NAD-dependent protein deacetylase sirtuin-3, mitochondrial (Homo sapiens, UniProt Q9NTG7); experiment: Inhibition of recombinant human SIRT3 (118 to 399 residues) defatty-acylase activity expressed in Escherichia coli using SFP3 as substrate measured at 5 mins interval for 60 mins in presence of NAD+ by fluorescence assay
T3 sequence (Q9NTG7 whole entry): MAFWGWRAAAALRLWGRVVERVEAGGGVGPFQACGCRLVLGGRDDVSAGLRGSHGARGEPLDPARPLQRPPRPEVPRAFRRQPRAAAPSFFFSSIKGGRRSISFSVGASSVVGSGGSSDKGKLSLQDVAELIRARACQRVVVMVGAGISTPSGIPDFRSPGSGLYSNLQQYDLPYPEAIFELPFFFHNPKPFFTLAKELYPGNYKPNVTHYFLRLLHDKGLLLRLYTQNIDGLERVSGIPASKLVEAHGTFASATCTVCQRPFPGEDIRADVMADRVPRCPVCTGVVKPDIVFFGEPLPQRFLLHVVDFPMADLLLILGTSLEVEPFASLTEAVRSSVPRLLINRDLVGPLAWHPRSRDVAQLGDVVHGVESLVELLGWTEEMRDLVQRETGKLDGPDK

[6] = target: T1, NAD-dependent protein deacetylase sirtuin-2; experiment: Drug metabolism assessed as recombinant human SIRT2-mediated deacylation by measuring dabcyl formation at 20 uM measured up to 4 hrs in presence of NAD+ by HPLC analysis; type: ADME
Method in brief: (§1)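 Compound at 20 μM final (0.2% DMSO) with 350 nM SIRT2 and 500 μM NAD⁺ at 37 °C in buffer I: 50 mM Tris-HCl pH 8.0, 150 mM NaCl, 1 mM DTT, 0.05% Triton X-100. Aliquots taken at 0 and 4 h. Reversed-phase HPLC, TFA water/acetonitrile gradient. Detection at 510, 350 or 254 nm depending on compound.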

[7] = target: T2, NAD-dependent protein deacetylase sirtuin-1; experiment: Inhibition of recombinant human C-terminal His6-tagged SIRT1 (Met1 to Ser747 residues) demyristoylase activity expressed in Escherichia coli using p53(Myr)-AMC as substrate measured after 3 hrs in presence of NAD+ and trypsin by fluorescence assay
Method in brief: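 SIRT1 at 14 nM final with 50 μM p53(Myr)-AMC and 500 μM NAD⁺ in Tris-HCl pH 8.0/NaCl/DTT/Triton buffer, 0.5% DMSO, 3 h at room temperature. Trypsin (100 nM final) plus nicotinamide (1 mM final) then added. Fluorescence Ex 355/Em 460 nm read every 5 min for 20 min at 37 °C. n = 3.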

[8] = target: T3, NAD-dependent protein deacetylase sirtuin-3, mitochondrial; experiment: Inhibition of recombinant human SIRT3 (118 to 399 residues) demyristoylase activity expressed in Escherichia coli using p53(Myr)-AMC as substrate measured after 3 hrs in presence of NAD+ and trypsin by fluorescence assay
[9] = system: SIRT2; experiment: Stability of the compound in SIRT assay buffer assessed as parent compound remaining at 20 uM measured after 4 hrs in presence of recombinant human SIRT2 and NAD+ by HPLC analysis; type: physicochemical; conditions: read-out: Stability; method in brief: as §1
[10] = target: T1, NAD-dependent protein deacetylase sirtuin-2; experiment: Drug metabolism assessed as recombinant human SIRT2-mediated deacylation by measuring dabcyl-PH formation at 20 uM measured up to 4 hrs in presence of NAD+ by HPLC analysis; type: ADME; method in brief: as §1

Structure (SMILES)	IC50 [1] [nM]	IC50 [2] [nM]	IC50 [3] [nM]	IC50 [4] [nM]	IC50 [5] [nM]	Drug metabolism [6]	IC50 [7] [nM]	IC50 [8] [nM]	remaining at 4 h, 20 µM [9] [%]	Drug metabolism [10]
CC[C@H](C)[C@H](NC(=O)[C@@H](NC(=O)[C@H](CCCCNC(=O)c1ccc(/N=N/c2ccc(N(C)C)cc2)cc1)NC(=O)[C@H](CC(=O)O)NC(=O)[C@H](CO)NC(C)=O)[C@@H](C)O)C(N)=O (Ac-SDK(X2)TI-NH2)	> 2000	> 2000	1200	> 2000	> 2000	–	–	–	–	–
CC[C@H](C)[C@H](NC(=O)[C@H](CCCNC(=N)N)NC(C)=O)C(=O)N[C@@H](CCCCNC(=O)c1ccc(/N=N/c2ccc(N(C)C)cc2)cc1)C(=O)N[C@@H](CCCNC(=N)N)C(=O)N[C@@H](Cc1ccc(O)cc1)C(N)=O (Ac-RIK(X2)RY-NH2)	430	1600	1600	> 2000	770	Metabolite_Detected	–	–	–	–
CC[C@H](C)[C@H](NC(=O)[C@@H](NC(=O)[C@H](CCCCNC(=O)Cc1ccc(/N=N/c2ccccc2)cc1)NC(=O)[C@H](CC(=O)O)NC(=O)[C@H](CO)NC(C)=O)[C@@H](C)O)C(N)=O (Ac-SDK(Phenylacetyl(4-E-phenylazo))TI-NH2)	1500	> 2000	580	> 2000	> 2000	–	–	–	–	–
C[C@H](NC(=O)[C@H](CCCCNC(=O)Cc1ccc(/N=N/c2ccc(O)cc2)cc1)NC(=O)OCc1ccccc1)C(N)=O	> 2000	–	190	–	–	–	–	–	–	–
Cc1cc(C)nc(SCC(=O)Nc2ncc(Cc3cccc4ccccc34)s2)n1	–	–	–	> 10000	–	–	> 10000	–	–	–
CC[C@H](C)[C@H](NC(=O)[C@H](CCCNC(=N)N)NC(C)=O)C(=O)N[C@@H](CCCCNC(=O)CCc1ccc(/N=N/c2ccc(N(C)C)cc2)cc1)C(=O)N[C@@H](CCCNC(=N)N)C(=O)N[C@@H](Cc1ccc(O)cc1)C(N)=O (Ac-RIK(X3)RY-NH2)	300	> 2000	1100	1700	1500	–	–	–	–	Metabolite_Detected
C[C@H](NC(=O)[C@H](CCCCNC(=O)Cc1ccc(/N=N/c2ccc(OCc3ccccc3)cc2)cc1)NC(=O)OCc1ccccc1)C(N)=O	> 2000	–	190	–	–	–	–	–	–	–
CCCCCCCCCCCCCC(=O)NCCCC[C@H](NC(=O)OCc1ccccc1)C(=O)Nc1ccccc1	> 2000	–	> 1000	–	–	–	–	–	–	–
C[C@H](NC(=O)[C@H](CCCCNC(=O)Cc1ccc(/N=N/c2ccc(OCCc3ccccc3)cc2)cc1)NC(=O)OCc1ccccc1)C(N)=O	> 2000	> 2000	400	> 2000	> 2000	–	–	–	–	–

Further lines, results first:

IC50 [1] [nM]	IC50 [2] [nM]	IC50 [3] [nM]	IC50 [4] [nM]	IC50 [5] [nM]	Drug metabolism [6]	IC50 [7] [nM]	IC50 [8] [nM]	remaining at 4 h, 20 µM [9] [%]	Drug metabolism [10]	Structure (SMILES)
68	190	260	1100	180	–	140	480	–	–	CC[C@H](C)[C@H](NC(=O)[C@H](CCCNC(=N)N)NC(C)=O)C(=O)N[C@@H](CCCCNC(=O)Cc1ccc(/N=N/c2ccc(N(CC)CC)cc2)cc1)C(=O)N[C@@H](CCCNC(=N)N)C(=O)N[C@@H](Cc1ccc(O)cc1)C(N)=O (Ac-RIK(X5)RY-NH2)
63	250	110	270	–	–	84	–	–	–	CC[C@H](C)[C@H](NC(C)=O)C(=O)N[C@@H](CCCCNC(=O)Cc1ccc(/N=N/c2ccccc2)cc1)C(=O)N[C@@H](CCCNC(=N)N)C(N)=O
36	130	170	400	110	–	98	330	> 99	–	CC[C@H](C)[C@H](NC(=O)[C@H](CCCNC(=N)N)NC(C)=O)C(=O)N[C@@H](CCCCNC(=O)Cc1ccc(/N=N/c2ccc(N(C)C)cc2)cc1)C(=O)N[C@@H](CCCNC(=N)N)C(=O)N[C@@H](Cc1ccc(O)cc1)C(N)=O (Ac-RIK(X4)RY-NH2)
120	520	120	1400	–	–	430	–	–	–	CC[C@H](C)[C@H](NC(=O)[C@H](CCCCNC(=O)Cc1ccc(/N=N/c2ccccc2)cc1)NC(=O)[C@@H](NC(C)=O)C(C)C)C(=O)N[C@@H](CCCCN)C(=O)N[C@@H](CCCCN)C(N)=O (Ac-VK(Phenylacetyl(4-E-phenylazo))IKK-NH2)
19	51	180	48	77	–	71	340	–	–	CC[C@H](C)[C@H](NC(=O)[C@H](CCCNC(=N)N)NC(C)=O)C(=O)N[C@@H](CCCCNC(=O)Cc1ccc(/N=N/c2ccccc2)cc1)C(=O)N[C@@H](CCCNC(=N)N)C(=O)N[C@@H](Cc1ccc(O)cc1)C(N)=O (Ac-RIK(Phenylacetyl(4-E-phenylazo))RY-NH2)
19	44	110	120	55	–	50	190	–	–	CC[C@H](C)[C@H](NC(=O)[C@H](CCCNC(=N)N)NC(C)=O)C(=O)N[C@@H](CCCCNC(=O)Cc1ccc(/N=N/c2ccc(O)cc2)cc1)C(=O)N[C@@H](CCCNC(=N)N)C(=O)N[C@@H](Cc1ccc(O)cc1)C(N)=O (Ac-RIK(X1)RY-NH2)

Reference: ChEMBL document CHEMBL4304758, “Development of Peptide-Based Sirtuin Defatty-Acylase Inhibitors Identified by the Fluorescence Probe, SFP3, That Can Efficiently Measure Defatty-Acylase Activity of Sirtuin” (J Med Chem, 2019)
